From ChEMBL document CHEMBL1124015, “Methods for drug discovery: development of potent, selective, orally effective cholecystokinin antagonists” (J Med Chem, 1988)

Columns and labels:
[1] = biological target: GABA-A receptor; anion channel; test: Inhibition of [3H]flunitrazepam binding to GABA-A benzodiazepine receptor of guinea brain; parameters: species or system Cavia porcellus
[2] = biological target: T1, Cholecystokinin receptor type A (Rattus norvegicus, UniProt P30551); test: Half-maximal inhibition of [125I]CCK-33 binding to cholecystokinin A receptor from rat pancreatic tissue
T1 sequence (P30551 whole entry): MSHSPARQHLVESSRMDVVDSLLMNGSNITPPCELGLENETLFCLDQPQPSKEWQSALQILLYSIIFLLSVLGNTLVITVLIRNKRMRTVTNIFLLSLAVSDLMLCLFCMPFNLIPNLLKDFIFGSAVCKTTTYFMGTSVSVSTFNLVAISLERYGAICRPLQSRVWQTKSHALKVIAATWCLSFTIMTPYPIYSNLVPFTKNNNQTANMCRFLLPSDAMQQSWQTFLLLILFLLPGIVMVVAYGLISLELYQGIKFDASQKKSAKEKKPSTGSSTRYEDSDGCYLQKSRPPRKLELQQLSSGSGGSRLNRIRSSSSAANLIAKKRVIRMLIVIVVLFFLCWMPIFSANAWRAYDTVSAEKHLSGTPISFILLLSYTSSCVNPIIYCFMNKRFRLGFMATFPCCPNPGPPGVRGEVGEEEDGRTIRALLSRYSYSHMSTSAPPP

[3] = Ratio of IC50 CCK(pancreas)/ IC50BZD (brain); assay type: functional
[4] = biological target: T1, Cholecystokinin receptor type A; test: Half-maximal inhibition of [125I]CCK-8 binding to cholecystokinin receptor from rat pancreatic tissue
[5] = tested on: Mus musculus; test: Ability to antagonize CCK-8 inhibition of charcoal meal gastric emptying in mice, after oral administration; assay type: functional; details: Stomach
Outline: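 Mice dosed orally with test compound at one or more dose levels (N ≥ 10/dose) 1 h before CCK-8 (80 μg/kg, sc). CCK-8 given 5 min before a charcoal meal. Gastric emptying measured 5 min after the meal.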

[6] = biological target: GABA-A receptor; anion channel; test: Inhibition of [3H]diazepam binding to GABA-A benzodiazepine receptor of rat brain
[7] = Ratio of IC50 CCK (pancreas)/ IC50 BZD (brain); assay type: functional

Compound	IC50 [2] [nM]	further results
CN1C(=O)[C@H](N)N=C(c2ccccc2)c2ccccc21	> 100000	IC50 [1]: 8500 nM; Ratio [3]: >11
CN1C(=O)[C@@H](N)N=C(c2ccccc2)c2ccccc21		IC50 [1]: > 100000 nM
CN1C(=O)[C@@H](NC(=O)/C=C/c2ccccc2)N=C(c2ccccc2)c2ccccc21		IC50 [4]: 0.3 nM
CC(C)CCC(=O)N[C@H]1N=C(c2ccccc2)c2ccccc2N(C)C1=O		IC50 [4]: 780 nM
CN1C(=O)[C@H](NC(=O)C2CCCCC2)N=C(c2ccccc2)c2ccccc21		IC50 [4]: > 10000 nM
CCCCCc1ccc(C(=O)N[C@H]2N=C(c3ccccc3F)c3ccccc3N(C)C2=O)cc1	690	
CN1C(=O)[C@@H](NC(=O)c2ccc(C(F)(F)F)cc2)N=C(c2ccccc2F)c2ccccc21	11	
CN1C(=O)[C@@H](NC(=O)c2ccc(I)cc2)N=C(c2ccccc2F)c2ccccc21	0.8	
CN1C(=O)[C@@H](NC(=O)c2ccc(Br)cc2)N=C(c2ccccc2F)c2ccccc21	0.8	
CN1C(=O)[C@H](NC(=O)c2ccc(Br)cc2)N=C(c2ccccc2)c2ccccc21		IC50 [1]: 15000 nM; Ratio [3]: 0.05
CN1C(=O)[C@@H](NC(=O)c2cc3ccccc3[nH]2)N=C(c2ccccc2F)c2ccccc21	6	
CN1C(=O)[C@@H](NC(=O)c2ccc(Br)cc2)N=C(c2ccccc2)c2ccccc21	2.9	IC50 [1]: > 100000 nM; ED50 [5]: 0.4 mg/kg; Ratio [3]: <1e-05
O=C(NC1N=C(c2ccccc2)c2ccccc2NC1=O)c1ccc(C(F)(F)F)cc1 (configuration not stated)	240	
CN1C(=O)C(NC(=O)c2ccc(Cl)cc2)[N+]([O-])=C(c2ccccc2F)c2ccccc21 (configuration not stated)	66	
CN1C(=O)C(NC(=O)[C@@H](Cc2ccccc2)NC(=O)OC(C)(C)C)N=C(c2ccccc2)c2ccccc21 (some centres not stated)	700	
O=C(NC1N=C(c2ccccc2F)c2ccccc2NC1=O)c1ccc([N+](=O)[O-])cc1 (configuration not stated)	110	
CN1C(=O)C(NC(=O)c2ccc(C(F)(F)F)cc2)N=C(c2ccccc2F)c2ccccc21 (configuration not stated)	20	
NC1N=C(c2ccccc2F)c2ccccc2NC1=O (configuration not stated)	> 100000	
O=C(NC1N=C(c2ccccc2)c2ccccc2NC1=O)c1ccc(F)cc1 (configuration not stated)	480	
NC1N=C(c2ccccc2)c2ccccc2NC1=O (configuration not stated)	> 100000	
O=C(NC1N=C(c2ccccc2)c2ccccc2NC1=O)c1cc2ccccc2[nH]1 (configuration not stated)	4.7	IC50 [6]: > 100000 nM; ED50 [5]: 0.4 mg/kg; Ratio [7]: <4.7e-05

Compound	IC50 [2] [nM]	further results
O=C(NC1N=C(c2ccccc2F)c2ccccc2NC1=O)c1cc2ccccc2[nH]1 (configuration not stated)	2.1	
CN1C(=O)[C@H](NC(=O)[C@H](N)Cc2ccccc2)N=C(c2ccccc2)c2ccccc21	100000	
O=C(O)CN1C(=O)C(NC(=O)c2cc3ccccc3[nH]2)N=C(c2ccccc2F)c2ccccc21 (configuration not stated)	1.5	
COc1ccc2[nH]c(C(=O)NC3N=C(c4ccccc4F)c4ccccc4NC3=O)cc2c1 (configuration not stated)	200	
O=C(NC1N=C(c2ccccc2)c2ccccc2NC1=O)c1cnccn1 (configuration not stated)	> 10000	
N[C@H](Cc1ccccc1)C(=O)NC1N=C(c2ccccc2)c2ccccc2NC1=O (some centres not stated)	3100	
O=C(NC1N=C(c2ccccc2F)c2ccccc2NC1=O)c1cc2cc(Cl)ccc2[nH]1 (configuration not stated)	71	
CCCc1ccc(C(=O)NC2N=C(c3ccccc3)c3ccccc3NC2=O)cc1 (configuration not stated)	3600	
CC(C)(C)OC(=O)N[C@H](Cc1ccccc1)C(=O)NC1N=C(c2ccccc2)c2ccccc2NC1=O (some centres not stated)	2700	
CSc1ccc(C(=O)NC2N=C(c3ccccc3)c3ccccc3NC2=O)cc1 (configuration not stated)	220	
CC(C)(C)OC(=O)N[C@H](Cc1c[nH]c2ccccc12)C(=O)NC1N=C(c2ccccc2)c2ccccc2NC1=O (some centres not stated)	6000	
O=C(NC1N=C(c2ccccc2)c2ccccc2NC1=O)c1ccc(O)cc1 (configuration not stated)	1800	
CN1C(=O)C(NC(=O)c2cc3ccccc3[nH]2)N=C(c2ccccc2)c2ccccc21 (configuration not stated)		ED50 [5]: 0.08 mg/kg
CN1C(=O)C(NC(=O)c2ccc(Cl)cc2)N=C(c2ccccc2F)c2ccccc21 (configuration not stated)	2.3	ED50 [5]: 0.2 mg/kg
CCOC(=O)CN1C(=O)C(NC(=O)c2ccc(Cl)cc2)N=C(c2ccccc2F)c2ccccc21 (configuration not stated)	110	
CN1C(=O)[C@H](NC(=O)c2cc3ccccc3[nH]2)N=C(c2ccccc2)c2ccccc21		ED50 [5]: 0.4 mg/kg
O=C1Nc2ccccc2C(c2ccccc2F)=NC1NC(=O)C(O)c1ccccc1 (configuration not stated)	100000	
O=C(NC1N=C(c2ccccc2)c2ccccc2NC1=O)c1ccc2ccccc2c1 (configuration not stated)	20	
CN1C(=O)C(N(C)C(=O)c2ccccc2Cl)N=C(c2ccccc2)c2ccccc21 (configuration not stated)	58000	
CN1C(=O)C(NC(=O)c2ccccc2Cl)N=C(c2ccccc2)c2ccccc21 (configuration not stated)	3400	
CN1C(=O)C(NC(=O)c2ccc(C(C)(C)C)cc2)N=C(c2ccccc2F)c2ccccc21 (configuration not stated)	100	

Compound	IC50 [2] [nM]	further results
O=C(/C=C/c1ccccc1)NC1N=C(c2ccccc2F)c2ccccc2NC1=O (configuration not stated)	11	
CN1C(=O)[C@@H](NC(=O)[C@H](N)Cc2ccccc2)N=C(c2ccccc2)c2ccccc21	1900	
CCCCCc1ccc(C(=O)NC2N=C(c3ccccc3F)c3ccccc3N(C)C2=O)cc1 (configuration not stated)	1100	
O=C1Nc2ccccc2C(c2ccccc2)=NC1NCCc1c[nH]c2ccccc12 (configuration not stated)	3000	
O=C(O)CN1C(=O)C(NC(=O)c2cc3ccccc3[nH]2)N=C(c2ccccc2)c2ccccc21 (configuration not stated)	1.4	ED50 [5]: 0.5 mg/kg
CC1(C(=O)NC2N=C(c3ccccc3F)c3ccccc3NC2=O)C=Cc2ccccc21 (configuration not stated)	22	
O=C(NC1N=C(c2ccccc2F)c2ccccc2NC1=O)c1ccsc1 (configuration not stated)	150	
O=C(NC1N=C(c2ccccc2F)c2ccccc2N(C(=O)c2ccc(Cl)cc2)C1=O)c1ccc(Cl)cc1 (configuration not stated)	18	
O=C(NC1N=C(c2ccccc2F)c2ccccc2NC1=O)c1cc2ccccc2o1 (configuration not stated)	9	
CN1C(=O)C(NC(=O)c2cc3ccccc3n2C)N=C(c2ccccc2)c2ccccc21 (configuration not stated)	1.4	IC50 [1]: > 100000 nM; ED50 [5]: 1.9 mg/kg
CC(=O)NC1N=C(c2ccccc2F)c2ccccc2NC1=O (configuration not stated)	40000	
CN1C(=O)C(N)N=C(c2ccccc2F)c2ccccc21 (configuration not stated)		IC50 [4]: 57000 nM
O=C(NC1N=C(c2ccccc2F)c2ccccc2NC1=O)c1ccc(Cl)cc1 (configuration not stated)	6	ED50 [5]: 1.4 mg/kg
CN1C(=O)C(NC(=O)c2ccc(Cl)cc2N)N=C(c2ccccc2)c2ccccc21 (configuration not stated)		IC50 [4]: 9 nM
O=C(NC1N=C(c2ccccc2F)c2ccccc2NC1=O)c1c(F)c(F)c(F)c(F)c1F (configuration not stated)	> 10000	
CN1C(=O)C(NC(=O)[C@H](Cc2ccccc2)NC(=O)OC(C)(C)C)N=C(c2ccccc2F)c2ccccc21 (some centres not stated)		IC50 [4]: 340 nM
CCOC(=O)CN1C(=O)C(NC(=O)c2ccccc2Cl)N=C(c2ccccc2F)c2ccccc21 (configuration not stated)		IC50 [4]: > 30000 nM
O=C1Nc2ccccc2C(c2ccccc2F)=NC1NCc1cc2ccccc2[nH]1 (configuration not stated)	87	
COc1ccc(C(=O)NC2N=C(c3ccccc3F)c3ccccc3NC2=O)cc1 (configuration not stated)	96	
O=C(NC1N=C(c2ccccc2F)c2ccccc2NC1=O)c1cc2cc(Br)ccc2[nH]1 (configuration not stated)	120	
N#Cc1ccc(C(=O)NC2N=C(c3ccccc3)c3ccccc3NC2=O)cc1 (configuration not stated)	730	

Compound	IC50 [2] [nM]	further results
CCOC(=O)CN1C(=O)C(NC=O)N=C(c2ccccc2)c2ccccc21 (configuration not stated)		IC50 [4]: > 100000 nM
O=C(NC1N=C(c2ccccc2)c2ccccc2NC1=O)c1ccccc1Cl (configuration not stated)	7500	
CN(C(=O)c1cc2ccccc2[nH]1)C1N=C(c2ccccc2)c2ccccc2NC1=O (configuration not stated)	13000	
CN1C(=O)CN=C(c2ccccc2)c2ccccc21	24600	IC50 [6]: 65 nM; Ratio [3]: 378
O=C(NC1N=C(c2ccccc2F)c2ccccc2NC1=O)c1ccc[nH]1 (configuration not stated)	110	
Cc1ccc(C(=O)NC2N=C(c3ccccc3F)c3ccccc3NC2=O)cc1 (configuration not stated)	21	
CN1C(=O)C(NC(=O)c2cc3ccccc3[nH]2)N=C(c2ccccc2F)c2ccccc21 (configuration not stated)	1.4	
O=C(Cc1cccc2sccc12)NC1N=C(c2ccccc2F)c2ccccc2NC1=O (configuration not stated)	1000	
O=C(O)CN1C(=O)C(NC(=O)c2ccc(Cl)cc2)N=C(c2ccccc2F)c2ccccc21 (configuration not stated)	32	
CN(C)c1ccc(C(=O)NC2N=C(c3ccccc3F)c3ccccc3NC2=O)cc1 (configuration not stated)	270	
Cn1c(C(=O)NC2N=C(c3ccccc3F)c3ccccc3NC2=O)cc2ccccc21 (configuration not stated)	4.7	
CN1C(=O)C(NC(=O)c2cccc(I)c2)N=C(c2ccccc2F)c2ccccc21 (configuration not stated)	0.75	
O=C(NC1N=C(c2ccccc2F)c2ccccc2NC1=O)c1cc2cc(O)ccc2[nH]1 (configuration not stated)	71	
O=C(NC1N=C(c2ccccc2)c2ccccc2NC1=O)c1cccc(Cl)c1 (configuration not stated)	81	
CCCCCc1ccc(C(=O)NC2N=C(c3ccccc3)c3ccccc3NC2=O)cc1 (configuration not stated)	27000	
O=C(NC1N=C(c2ccccc2)c2ccccc2NC1=O)c1ccc(Cl)c(Cl)c1 (configuration not stated)	29	
O=C(NC1N=C(c2ccccc2)c2ccccc2NC1=O)c1ccc(Cl)cc1 (configuration not stated)	41	
O=C1CN=C(c2ccccc2Cl)c2cc([N+](=O)[O-])ccc2N1 [CLONAZEPAM]	> 100000	Ratio [3]: >58000
CN1C(=O)[C@@H](NC(=O)c2cc3ccccc3[nH]2)N=C(c2ccccc2)c2ccccc21 [DEVAZEPIDE]		ED50 [5]: 0.04 mg/kg
CN1C(=O)CN=C(c2ccccc2F)c2ccccc21 [RO-054520]	42000	IC50 [6]: 24 nM; Ratio [3]: 1750
